High-throughput results from PubChem.
Hits are enriched below; roughly 0.7% of the tested compounds scored in any of these assays.
Xi reactivation = activators of inactive X chromosome reactivation, primary screen, imaging, XiGFP fibroblasts, GFP high-content imaging, set 2. XiGFP mouse fibroblasts, % GFP-positive cells imaging, 3 d; cells co-treated with 5-aza-dC sensitizer; scaled so ellipticine positive control = 100%. activation, % at 7.58 µM. 360,000 tested, 0.055% active;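 active = mean normalized replicate activation at least 10% and every replicate at or above 10%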;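 also: 0% = median of on-plate neutral control wells and 100% = ellipticine 6 µM median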
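Material: XiGFP fibroblasts, SV40-immortalized; Buffer or medium: DMEM containing 5-aza-dC; Compound dosing: single point; Times: 3 days compound exposure.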
N-glyco inh = increase of ERlucT glycosylation luciferase signal, primary screen, N-linked glycosylation inhibitor project, D54 ERlucT cells, luminescence, set 2; D54 ERlucT glycosylation luciferase reporter, 24 h; percent of 100 nM tunicamycin response; reporter increase, % at 12.5 µM; 360,000 tested, 0.23% active; AID 588692, 2011;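 active = mean luciferase reporter signal, scaled so untreated is 0 and the glycosylation-blocking control 100, at or above a set limit in every replicate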;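 also: luciferase carries N-glycosylation sites so blocking glycosylation raises the light; 0% = median of neutral control wells and 100% = median of 100 nM tunicamycin wells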
Vif imaging = HIV Vif self-association inhibitors, primary screen, imaging, HEK293T, single point. HEK293T cells, Vif self-association by quenched fluorescence, 24 h. inhibition, % at 7.49 µM. 340,000 tested, 0.35% active; in the data active = inhibition above about 50%, passing the limit was not always enough
GC-B act = human GC-B receptor activators, primary screen, HEK293 GC-B cells, cGMP TR-FRET, EC30 CNP; 0% at EC30 CNP, 100% saturating CNP; activation, % at 10 µM; 370,000 tested, 0.11% active; AID 1920062, 2024;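 active = activation at 10 µM reaching about 35% in either raw or pattern-adjusted values, limit read from the data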
NPR1 activator = GC-A stimulated cGMP production enhancers – HEK293 GC-A cells, cGMP TR-FRET, EC30 ANP, primary screen; activation, % at 10 µM; 0% at EC30 ANP, 100% saturating ANP; 370,000 tested, 0.14% active; AID 1671463, 2021; in the data active = activation above about 40%
Target sequence (P16066 whole entry, looked up): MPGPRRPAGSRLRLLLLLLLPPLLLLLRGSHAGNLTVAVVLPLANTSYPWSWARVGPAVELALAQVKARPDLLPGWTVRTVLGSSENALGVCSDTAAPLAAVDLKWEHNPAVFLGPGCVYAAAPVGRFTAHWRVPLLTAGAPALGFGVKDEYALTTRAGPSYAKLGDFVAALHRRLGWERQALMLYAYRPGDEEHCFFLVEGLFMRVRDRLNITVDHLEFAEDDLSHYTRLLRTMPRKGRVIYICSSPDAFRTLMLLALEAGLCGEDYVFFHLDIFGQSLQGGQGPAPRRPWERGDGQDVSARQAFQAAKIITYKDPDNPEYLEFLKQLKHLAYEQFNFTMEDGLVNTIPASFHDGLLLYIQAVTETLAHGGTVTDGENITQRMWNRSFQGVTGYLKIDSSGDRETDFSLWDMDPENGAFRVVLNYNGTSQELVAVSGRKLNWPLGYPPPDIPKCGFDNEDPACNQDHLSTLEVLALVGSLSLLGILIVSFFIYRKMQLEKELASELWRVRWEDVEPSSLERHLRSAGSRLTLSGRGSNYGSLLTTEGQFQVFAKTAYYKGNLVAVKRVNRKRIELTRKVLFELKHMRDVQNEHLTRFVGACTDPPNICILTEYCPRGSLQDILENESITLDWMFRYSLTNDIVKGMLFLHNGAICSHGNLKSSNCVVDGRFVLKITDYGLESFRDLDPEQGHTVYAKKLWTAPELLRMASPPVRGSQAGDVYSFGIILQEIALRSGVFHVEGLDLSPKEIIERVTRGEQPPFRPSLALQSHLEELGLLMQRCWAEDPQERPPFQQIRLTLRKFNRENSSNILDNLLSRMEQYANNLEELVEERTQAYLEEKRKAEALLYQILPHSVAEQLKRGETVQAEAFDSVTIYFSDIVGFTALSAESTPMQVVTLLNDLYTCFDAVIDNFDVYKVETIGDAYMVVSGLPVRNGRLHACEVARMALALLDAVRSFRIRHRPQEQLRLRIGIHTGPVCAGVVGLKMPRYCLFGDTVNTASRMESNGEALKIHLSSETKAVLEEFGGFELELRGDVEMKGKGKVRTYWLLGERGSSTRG
CaV13 ICDI inh = Disruptors of the CACNA1D IQ motif to Ca2+-dependent inactivation inhibitor domain association, primary screening, Förster resonance energy transfer in intact living … | 340,000 tested, 0.098% active | HEK cells, CFP/YFP FRET ICDI-IQ, plate reader, 10 min; percent FRET-ratio fall versus neutral wells | AID 743397 | inhibition, % at 12.3 µM;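 active = mean replicate inhibition of at least 30% and at least 1% of replicates passing that level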;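 also: 0% = median of the neutral control wells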
* = called active by the depositor; u = inconclusive; x = no result shown; + = active, no number.

SMILES	Xi reactivation	N-glyco inh	Vif imaging	GC-B act	NPR1 activator	CaV13 ICDI inh
Cc1c(C=O)c2ccccn2c1C(=O)c1cccs1	0.0	0.0	-5.3	1.1	5.1	32.0*
C/C=C/c1ccc([C@@H]2[C@H](CO)N(C(=O)CC)C23CN(S(=O)(=O)CC)C3)cc1	-0.1	x	x	x	x	x
CCN(CC)CCNc1cccc2sc3ccccc3c(=O)c12	0.0	u	-12.5	-8.8	8.0	-14.4
CCn1c(=NC(=O)CSC(C)=O)sc2cc(OC)ccc21	-0.3	3.8	27.1	1.9	3.7	39.5*
O=C(Cn1ncc2c3ccccc3n(Cc3ccccc3F)c2c1=O)N1CCN(c2ccccn2)CC1	0.1	5.9	-0.8	41.4*	21.8	-5.0
COc1ccc(CNC(=O)c2ccc(Cl)c(NC3=NC4CS(=O)(=O)CC4S3)c2)cc1 (stereo not drawn)	-0.1	1.8	10.2	4.8	1.6	-9.5
COc1ccc(C(=O)CCS(=O)(=O)c2ccc(F)cc2)cc1OC	0.2	-2.7	-5.1	-0.5	-0.8	-10.4
CCOC(=O)COn1c(=O)c(-c2ccccc2)[n+]([O-])c2ccccc21	0.1	0.7	76.1*	-0.2	1.6	-2.8
Cn1cnc2nc[nH]c2c1=S	-0.2	1.6	-5.6	1.2	1.2	-2.7
CN(C)S(=O)(=O)N1CCCN(S(=O)(=O)N(C)C)CC1	x	1.6	66.3*	-2.4	-1.5	-5.4
CCOCC(=O)NC1CCc2cc(OC(=O)COCC)c(OC)c(OC)c2-c2ccc(SC)c(=O)cc21 (stereo not drawn)	0.9	11.3	95.3*	0.4	1.3	-5.1
CCCCn1c(N)c(N(CCOC)C(=O)c2cc(CC)c(C)s2)c(=O)[nH]c1=O	0.0	4.3	-4.0	2.7	0.1	-5.9
COc1ccccc1NC(=O)Cn1cc(C(=O)C(=O)N2CCOCC2)c2ccccc21	0.3	-0.4	-0.3	-1.7	3.6	-2.6
N#C/C(=C(/O)CCl)c1nc2ccccc2[nH]1	0.7	7.4	6.1	7.8	0.2	-6.8
O=C(NCc1ccco1)c1ccc(COc2cc(Cl)ccc2Cl)cc1	-0.1	-2.4	2.6	4.5	40.7*	-17.7
COC(=O)COc1ccc2cc(-c3ccccc3)c(=O)oc2c1	0.1	6.1	8.6	11.1	43.0*	-7.6
COCCn1c(-c2ccc(SC)cc2)nc2c1c(=O)[nH]c(=O)n2CC(C)C	0.0	-0.4	-6.4	-7.4	-6.4	-2.9
CS(=O)(=O)Nc1ccc2c(c1)[C@@H]1C[C@@H](CC(=O)N3CCCCC3)O[C@H](CO)[C@@H]1O2	0.0	x	x	x	x	x
Cc1ccc2cc(/C=C/C(=O)c3ccco3)c(Cl)nc2c1	0.3	21.0	-0.3	-11.4	4.5	-4.6
COc1ccc(OC)c(S(=O)(=O)ON2C(=O)c3ccccc3C2=O)c1	0.4	21.5	-1.7	44.4*	44.5*	-0.4
Cc1ccc(-n2nc3c(=S)[nH]nc(C)c3c2C)cc1	x	3.3	-3.7	17.5	40.9*	-5.1
COc1ccc(-c2cc(C(F)(F)F)nc(S(=O)(=O)CCCC(=O)Nc3cccnc3Cl)n2)cc1OC	0.1	-9.0	115.2*	5.5	8.5	-4.8
CC1(C)CC(=O)C(C=Nc2cccnc2)=C(O)C1	x	1.6	0.0	1.7	1.1	-5.2
Cc1ccc(S(=O)(=O)CCC(=O)c2ccc(F)cc2)cc1	9.0	0.7	5.8	-3.1	71.0*	-5.7
C[C@]1(O)CC(=O)C=C[C@H]1Nc1ccccc1	0.1	44.0*	-1.7	6.8	3.1	-7.6
SMILES	Xi reactivation	N-glyco inh	Vif imaging	GC-B act	NPR1 activator	CaV13 ICDI inh
COc1ccc2c(c1)[C@H]1[C@H](CO2)[C@H](c2ccccc2)[C@]2(C)C(=O)Nc3cc(Cl)ccc3C(=O)N12	x	64.0*	-4.9	x	x	x
COc1ccc(S(=O)(=O)N2CC3(CN(C(=O)c4cccnc4)[C@@H](CO)c4c3c3ccc(OC)cc3n4C)C2)cc1	0.0	x	x	x	x	x
CC1CCCN(CCC(=O)c2ccccc2)C1 (stereo not drawn)	0.1	-1.4	9.7	-1.3	66.7*	-6.7
CC(C)(C)C(=O)Cn1ncc(Cl)c(Cl)c1=O	0.3	10.4	2.3	-7.7	42.2*	-4.0
CC(CN1CCOCC1)(NS(=O)(=O)c1ccccc1)c1ccccc1 (stereo not drawn)	x	1.6	-2.9	-6.8	-7.4	-6.4
Cc1ccc(C(=O)N/C(=C\c2cccs2)C(=O)NCCc2c[nH]c3ccccc23)cc1	x	41.6*	-4.9	-3.8	-5.0	-8.6
CC(C)C#Cc1ccc2c(c1)O[C@H](CN(C)C(=O)C1CCC1)[C@@H](C)CN([C@@H](C)CO)S2(=O)=O	-0.6	x	x	x	x	x
NC(=O)C1(Nc2ccc(-c3ccc(Cl)cc3)cc2)CCCC1	0.0	-2.1	-11.1	-9.3	58.1*	-3.7
CC(C)c1cn(CC[C@H]2CC[C@H](NS(=O)(=O)Cc3ccccc3)[C@@H](CO)O2)nn1	-0.3	x	x	x	x	x
CC(C)(C)NC(=O)C(c1ccc(O)cc1)N(Cc1ccc2c(c1)OCO2)C(=O)CCl (stereo not drawn)	-0.2	2.6	79.8*	-0.2	-0.7	-2.4
COc1ccc(Nc2c(-c3ccc(OC)cc3)nc3cnccn23)cc1	-0.3	2.1	3.4	49.4*	49.8*	-11.6
CN1CCN(C(=S)c2ccc(-c3cc(Cl)ccc3Cl)o2)CC1	-0.1	-1.4	-1.7	50.4*	3.8	-4.7
COc1ccc2[nH]c(C(=O)N/N=C/c3ccccc3OC)cc2c1	0.1	37.0*	3.9	-7.7	-2.3	-3.4
COCCNC(=O)C[C@H]1CC[C@@H]2[C@H](COc3ccc(NC(=O)Nc4ccccc4)cc3C(=O)N2C)O1	0.1	x	x	x	x	x
Cc1ccc2c(c1)[C@H]1[C@H](CO2)[C@H](c2ccccc2)[C@]2(C)C(=O)Nc3cc(Cl)ccc3C(=O)N12	x	21.9	9.3	x	x	x
Cc1c(NC(=O)c2cc3c(s2)-c2ccccc2OC3)cccc1[N+](=O)[O-]	0.1	-3.4	-7.9	59.4*	38.9	-2.7
